Active and inactive are the calls of the source. The calls are words filed in the database; no cut-off is given here.
What was measured:
[1] = biological target: Eukaryotic translation initiation factor 2-alpha kinase 1 (Mus musculus) (UniProt Q9Z2R9); assay: Activation of HRI in mouse KLN cells transfected with 5'UTR of ATF-4 mRNA fused firefly luciferase mRNA and 5'UTR lacking uORF fused renila luciferase mRNA assessed as increase in eIF2alpha phosphorylation by measuring ratio of firefly luciferase to renila luciferase at 5 uM after 16 hrs; format: cell-based
Sequence of Eukaryotic translation initiation factor 2-alpha kinase 1 (Mus musculus) (Q9Z2R9 whole entry, the tested form may be a part): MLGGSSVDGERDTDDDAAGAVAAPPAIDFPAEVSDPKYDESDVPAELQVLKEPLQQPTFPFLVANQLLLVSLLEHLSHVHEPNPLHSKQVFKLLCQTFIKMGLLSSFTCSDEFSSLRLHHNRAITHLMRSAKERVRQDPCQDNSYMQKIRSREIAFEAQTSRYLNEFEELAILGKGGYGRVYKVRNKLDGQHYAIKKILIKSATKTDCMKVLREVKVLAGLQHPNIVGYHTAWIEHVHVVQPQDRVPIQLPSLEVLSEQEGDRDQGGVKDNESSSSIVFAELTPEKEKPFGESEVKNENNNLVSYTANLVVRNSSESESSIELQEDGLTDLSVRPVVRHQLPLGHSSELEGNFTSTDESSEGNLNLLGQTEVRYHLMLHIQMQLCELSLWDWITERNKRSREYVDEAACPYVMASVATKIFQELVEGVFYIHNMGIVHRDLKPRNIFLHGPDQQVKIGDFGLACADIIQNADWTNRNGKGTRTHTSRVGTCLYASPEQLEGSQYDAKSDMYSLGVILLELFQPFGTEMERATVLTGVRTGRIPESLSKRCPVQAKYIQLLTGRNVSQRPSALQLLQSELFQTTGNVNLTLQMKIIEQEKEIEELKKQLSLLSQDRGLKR

Mus musculus [2] = assay: Neurotoxicity in NU008 nude mouse xenografted with human CRL2813 cells at 150 mg/kg, ip qd administered for 4 days followed by 4 days off and 3 days on for total 28 days; format: toxicity, organism-based; conditions: in vivo
Summary of the method: (§1)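 Xenograft-bearing nude mice dosed i.p. on the 28-day intermittent schedule (150 or 37.5 mg/kg in NMP/Cremophor EL/water). Euthanized at the end of treatment; organs harvested, fixed and examined histopathologically.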

Mus musculus [3] = assay: Cardiotoxicity in NU008 nude mouse xenografted with human CRL2813 cells at 150 mg/kg, ip qd administered for 4 days followed by 4 days off and 3 days on for total 28 days; format: toxicity, organism-based; conditions: in vivo; summary of the method: as §1
Mus musculus [4] = assay: Induction of eIF2alpha phosphorylation in tumor of NU008 nude mouse xenografted with human CRL2813 cells at 37.5 to 150 mg/kg, ip qd administered for 3 days by Western blot analysis; format: functional, organism-based
Summary of the method: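 Mice bearing ~200 mm3 CRL-2813 xenografts injected on three consecutive days with vehicle or the same doses used in the efficacy study. Tumors excised, lysed and immunoblotted for phosphorylated and total eIF2α.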

Mus musculus [5] = assay: Nephrotoxicity in NU008 nude mouse xenografted with human CRL2813 cells at 150 mg/kg, ip qd administered for 4 days followed by 4 days off and 3 days on for total 28 days; format: toxicity, organism-based; conditions: in vivo; summary of the method: as §1
[6] = Effect on beta actin protein expression in human CRL2813 cells at 5 uM after 8 hrs by Western blot analysis; format: ADME, cell-based; conditions: crl2813, 8 h
Summary of the method: (§2)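 CRL-2813 cells at 70% confluence in serum-containing, antibiotic-free medium; treated at 5 μM for 8 h. Lysed in M-PER on ice for 30 min, equal protein by BCA, SDS-PAGE and immunoblot for CHOP, cyclin D1 and β-actin. Blots representative of three independent experiments.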

[7] = biological target: Eukaryotic translation initiation factor 2-alpha kinase 1 (Homo sapiens) (UniProt Q9BQI3); assay: Activation of HRI in human CRL2813 cells assessed as increase in CHOP protein expression at 5 uM after 8 hrs by Western blot analysis; format: cell-based; summary of the method: as §2
Sequence of Eukaryotic translation initiation factor 2-alpha kinase 1 (Homo sapiens) (Q9BQI3 whole entry): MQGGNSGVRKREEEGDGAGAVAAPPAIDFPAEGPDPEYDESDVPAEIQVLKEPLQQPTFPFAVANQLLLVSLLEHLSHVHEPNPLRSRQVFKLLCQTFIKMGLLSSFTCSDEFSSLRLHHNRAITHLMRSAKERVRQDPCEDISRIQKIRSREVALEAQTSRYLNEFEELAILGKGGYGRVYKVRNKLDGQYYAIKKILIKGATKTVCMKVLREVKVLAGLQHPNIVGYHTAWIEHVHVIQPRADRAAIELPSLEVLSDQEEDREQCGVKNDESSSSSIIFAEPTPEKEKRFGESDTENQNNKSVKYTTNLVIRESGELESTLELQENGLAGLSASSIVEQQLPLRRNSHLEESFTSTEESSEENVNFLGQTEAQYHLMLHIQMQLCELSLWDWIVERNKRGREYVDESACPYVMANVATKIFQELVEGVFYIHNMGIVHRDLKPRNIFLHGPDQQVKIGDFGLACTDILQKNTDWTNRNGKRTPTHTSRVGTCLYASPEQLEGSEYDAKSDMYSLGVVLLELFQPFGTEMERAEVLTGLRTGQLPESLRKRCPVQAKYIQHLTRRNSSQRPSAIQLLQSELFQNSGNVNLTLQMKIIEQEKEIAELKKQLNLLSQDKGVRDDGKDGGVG

Mus musculus [8] = assay: Toxicity in NU008 nude mouse xenografted with human CRL2813 cells assessed as body weight change at 37.5 mg/kg, ip qd administered for 4 days followed by 4 days off and 3 days on for total 28 days; format: organism-based; conditions: in vivo
Summary of the method: (§3)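 Male nude mice injected s.c. with CRL-2813 cells; once tumors reached 100–150 mm3, randomized into groups of nine. Given i.p. q.d. at 150 or 37.5 mg/kg (4 days on, 4 off, 3 on; 28 days total) in NMP/Cremophor EL/water at 1 μl/g. Vehicle controls received the mixture alone. Body weight measured twice weekly; tumors by caliper weekly. Mean ± SEM.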

[9] = biological target: Eukaryotic translation initiation factor 2-alpha kinase 1 (Homo sapiens) (UniProt Q9BQI3); assay: Activation of HRI in human CRL2813 cells assessed as increase in eIF2alpha phosphorylation at 5 uM after 2 hrs by Western blot analysis; format: cell-based
Summary of the method: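 Adherent CRL-2813 melanoma cells exposed to 5 μM for 2 h. Lysates immunoblotted with anti-phosphoserine-51 eIF2α and anti-total eIF2α antibodies after BCA normalization and SDS-PAGE. Gels representative of three independent experiments.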

Mus musculus [10] = assay: Hepatotoxicity in NU008 nude mouse xenografted with human CRL2813 cells at 150 mg/kg, ip qd administered for 4 days followed by 4 days off and 3 days on for total 28 days; format: toxicity, organism-based; conditions: in vivo; summary of the method: as §1
Mus musculus [11] = assay: Toxicity in NU008 nude mouse xenografted with human CRL2813 cells assessed as body weight change at 150 mg/kg, ip qd administered for 4 days followed by 4 days off and 3 days on for total 28 days; format: organism-based; conditions: in vivo; summary of the method: as §3
[12] = Antitumor activity against human CRL2813 cells xenografted in NU008 nude mouse assessed as tumor growth inhibition at 150 mg/kg, ip qd administered for 4 days followed by 4 days off and 3 days on for total 28 days relative to control; format: functional; conditions: read-out: TGI; summary of the method: as §3
[13] = biological target: Eukaryotic translation initiation factor 2-alpha kinase 1 (Mus musculus) (UniProt Q9Z2R9); assay: Activation of HRI in mouse KLN cells transfected with 5'UTR of ATF-4 mRNA fused firefly luciferase mRNA and 5'UTR lacking uORF fused renila luciferase mRNA assessed as increase in eIF2alpha phosphorylation by measuring ratio of firefly luciferase to renila luciferase at 1.25 uM after 16 hrs; format: cell-based
[14] = Tmax in NU008 nude mouse xenografted with human CRL2813 cells at 40 mg/kg, ip by LC-MS analysis; format: ADME, organism-based; conditions: in vivo
Summary of the method: (§4)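 Single i.p. dose of 40 mg/kg. Blood sampled before and at 0.5, 1, 2, 4, 6, 24, 48 and 72 h, mixed with 0.1% EDTA. Whole-blood levels quantified by LC-MS/MS (C18 column at 45 °C) against a standard curve. At least three mice per time point, mean ± SEM.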

[15] = biological target: Eukaryotic translation initiation factor 2-alpha kinase 1 (Mus musculus) (UniProt Q9Z2R9); assay: Activation of HRI in mouse KLN cells transfected with 5'UTR of ATF-4 mRNA fused firefly luciferase mRNA and 5'UTR lacking uORF fused renila luciferase mRNA assessed as increase in eIF2alpha phosphorylation by measuring ratio of firefly luciferase to renila luciferase after 16 hrs; format: cell-based
[16] = biological target: Eukaryotic translation initiation factor 2-alpha kinase 1 (Homo sapiens) (UniProt Q9BQI3); assay: Activation of HRI in human CRL2813 cells assessed as induction of CHOP mRNA level at 5 uM by real-time PCR relative to 18S RNA; format: cell-based
Summary of the method: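 Fold induction of CHOP mRNA in cells treated at 5 μM, normalized to 18S RNA and expressed relative to DMSO (set to 1). Triplicate samples, three independent experiments, mean ± SEM.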

[17] = Antitumor activity against human CRL2813 cells xenografted in NU008 nude mouse assessed as tumor growth inhibition at 37.5 mg/kg, ip qd administered for 4 days followed by 4 days off and 3 days on for total 28 days relative to control; format: functional; conditions: read-out: TGI; summary of the method: as §3
Mus musculus [18] = assay: Toxicity in NU008 nude mouse xenografted with human CRL2813 cells assessed as histopathologic change in spleen at 150 mg/kg, ip qd administered for 4 days followed by 4 days off and 3 days on for total 28 days; format: organism-based; conditions: in vivo; summary of the method: as §1
[19] = Apparent half life in NU008 nude mouse xenografted with human CRL2813 cells at 40 mg/kg, ip by LC-MS analysis; format: ADME, organism-based; conditions: in vivo, read-out: t1/2(app) (converted); summary of the method: as §4
CRL2813 = assay: Antitumor activity against human CRL2813 cells xenografted in ip dosed NU008 nude mouse assessed as tumor growth inhibition administered qd for 4 days followed by 4 days off and 3 days on for total 28 days; format: functional, organism-based; summary of the method: as §3
[20] = Antiproliferative activity against human CRL2813 cells after 5 days by sulforhodamine B assay; format: functional, cell-based; conditions: CRL2813, 120 h
Summary of the method: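 CRL-2813 melanoma cells grown 5 days with 0.5–20 μM compound, then fixed in cold 10% TCA and stained with sulforhodamine B. Bound dye measured. Growth % = 100×(T−T0)/(C−T0), with T0 at time zero. IC50 is the concentration giving 50% growth inhibition.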

[21] = biological target: Eukaryotic translation initiation factor 2-alpha kinase 1 (Homo sapiens) (UniProt Q9BQI3); assay: Activation of HRI in human CRL2813cells assessed as decrease in cyclin D1 protein expression at 5 uM after 8 hrs by Western blot analysis; summary of the method: as §2
Mus musculus [22] = assay: Toxicity in NU008 nude mouse xenografted with human CRL2813 cells assessed as histopathologic change in bone marrow at 150 mg/kg, ip qd administered for 4 days followed by 4 days off and 3 days on for total 28 days; format: organism-based; conditions: in vivo; summary of the method: as §1

Compound: N#Cc1cc(NC(=O)N[C@H]2CC[C@H](Oc3ccc(C(F)(F)F)cc3)CC2)cc(C(F)(F)F)c1
- Ratio [1]: 13.2
- Activity (Mus musculus [2]): Non-Toxic
- Activity (Mus musculus [3]): Non-Toxic
- Activity (Mus musculus [4]): Active
- Activity (Mus musculus [5]): Non-Toxic
- Activity [6]: Non-Toxic
- Activity [7]: Active
- Activity (Mus musculus [8]): < 10%
- Activity [9]: Active
- Activity (Mus musculus [10]): Non-Toxic
- Activity (Mus musculus [11]): < 10%
- inhibition in vivo at 150 mg/kg [12]: 90%
- Ratio [13]: 5.65
- Tmax [14]: 6 to 24 h
- Activity [15]: Dose-dependent effect
- fold change (FC) [16]: 9.87
- inhibition in vivo at 37.5 mg/kg [17]: 50%
- Activity (Mus musculus [18]): Non-Toxic
- half-life [19]: 40 h
- TGI (CRL2813): Dose-dependent effect
- IC50 [20]: 250 nM
- Activity [21]: Active
- Activity (Mus musculus [22]): Non-Toxic

— ChEMBL document CHEMBL4011623, “Development of 1-((1,4-trans)-4-Aryloxycyclohexyl)-3-arylurea Activators of Heme-Regulated Inhibitor as Selective Activators of the Eukaryotic Initiation Factor 2 Alpha (eIF2α) Phosphorylation Arm of the Integrated Endoplasmic Reticulum Stress Response” (J Med Chem, 2017)
